Positions count from the first letter of the chain named.
Legend:
Type in all cases: cell-based
mTRPV3 F666A = target: T1, mTRPV3 F666A (Mus musculus, UniProt Q8K424, F666A); experiment: whole-cell patch-clamp of mTRPV3 F666A mutant in HEK293 cells; conditions: compound 50 μmol/L; 2-APB; compared with WT mTRPV3
T1 sequence (Q8K424 1-791 F666A): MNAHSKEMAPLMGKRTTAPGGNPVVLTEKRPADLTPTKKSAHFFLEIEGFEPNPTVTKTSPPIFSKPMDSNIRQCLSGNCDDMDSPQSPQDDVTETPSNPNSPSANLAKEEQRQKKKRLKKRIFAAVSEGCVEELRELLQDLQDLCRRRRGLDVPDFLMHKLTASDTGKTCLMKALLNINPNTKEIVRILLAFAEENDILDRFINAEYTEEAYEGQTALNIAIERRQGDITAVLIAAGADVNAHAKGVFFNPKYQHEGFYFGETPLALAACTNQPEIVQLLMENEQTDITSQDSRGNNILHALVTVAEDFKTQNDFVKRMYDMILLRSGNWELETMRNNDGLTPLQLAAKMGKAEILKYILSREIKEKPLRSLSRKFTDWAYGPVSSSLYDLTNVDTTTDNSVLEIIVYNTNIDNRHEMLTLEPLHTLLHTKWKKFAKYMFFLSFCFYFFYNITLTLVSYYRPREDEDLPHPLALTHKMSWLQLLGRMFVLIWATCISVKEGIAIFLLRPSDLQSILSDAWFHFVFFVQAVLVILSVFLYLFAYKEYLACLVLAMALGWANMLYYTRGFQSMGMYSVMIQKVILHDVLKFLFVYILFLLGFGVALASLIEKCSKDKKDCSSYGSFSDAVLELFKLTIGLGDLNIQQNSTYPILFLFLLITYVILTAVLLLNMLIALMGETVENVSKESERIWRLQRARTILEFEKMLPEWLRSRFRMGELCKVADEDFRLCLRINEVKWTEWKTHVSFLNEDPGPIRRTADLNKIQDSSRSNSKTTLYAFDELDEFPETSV
Procedure, shortened: (§1)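 Mouse Trpv3 point mutants were made by site-directed mutagenesis, sequence-verified, and transiently expressed in HEK293 cells alongside wild-type mTRPV3. Whole-cell ramp recordings (−100 to +100 mV, 500 ms, holding 0 mV) were made at 22–24 °C. Currents were activated by 2-APB, and inhibition by 50 μmol/L test compound in the presence of 2-APB was compared with wild type; n = 3–8.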

mTRPV3 T665A = target: T2, mTRPV3 T665A (Mus musculus, UniProt Q8K424, T665A); experiment: whole-cell patch-clamp of mTRPV3 T665A mutant in HEK293 cells; conditions: compound 50 μmol/L; 2-APB; compared with WT mTRPV3
T2 sequence (Q8K424 1-791 T665A): T1 sequence (Q8K424 1-791 F666A) with T665A, A666F
Procedure, shortened: as §1

hTRPV3 = target: T3, hTRPV3 (Homo sapiens, UniProt Q8NET8); experiment: whole-cell patch-clamp of hTRPV3 currents expressed in HEK293 cells; conditions: for inhibition of hTRPV3 channel current activated by 2-APB: compound 50 μmol/L, agonist 2-APB 50 μmol/L, n = 5; for Hill coefficient: inhibition of hTRPV3 currents evoked by 2-APB 50 μmol/L
T3 sequence (Q8NET8 1-790): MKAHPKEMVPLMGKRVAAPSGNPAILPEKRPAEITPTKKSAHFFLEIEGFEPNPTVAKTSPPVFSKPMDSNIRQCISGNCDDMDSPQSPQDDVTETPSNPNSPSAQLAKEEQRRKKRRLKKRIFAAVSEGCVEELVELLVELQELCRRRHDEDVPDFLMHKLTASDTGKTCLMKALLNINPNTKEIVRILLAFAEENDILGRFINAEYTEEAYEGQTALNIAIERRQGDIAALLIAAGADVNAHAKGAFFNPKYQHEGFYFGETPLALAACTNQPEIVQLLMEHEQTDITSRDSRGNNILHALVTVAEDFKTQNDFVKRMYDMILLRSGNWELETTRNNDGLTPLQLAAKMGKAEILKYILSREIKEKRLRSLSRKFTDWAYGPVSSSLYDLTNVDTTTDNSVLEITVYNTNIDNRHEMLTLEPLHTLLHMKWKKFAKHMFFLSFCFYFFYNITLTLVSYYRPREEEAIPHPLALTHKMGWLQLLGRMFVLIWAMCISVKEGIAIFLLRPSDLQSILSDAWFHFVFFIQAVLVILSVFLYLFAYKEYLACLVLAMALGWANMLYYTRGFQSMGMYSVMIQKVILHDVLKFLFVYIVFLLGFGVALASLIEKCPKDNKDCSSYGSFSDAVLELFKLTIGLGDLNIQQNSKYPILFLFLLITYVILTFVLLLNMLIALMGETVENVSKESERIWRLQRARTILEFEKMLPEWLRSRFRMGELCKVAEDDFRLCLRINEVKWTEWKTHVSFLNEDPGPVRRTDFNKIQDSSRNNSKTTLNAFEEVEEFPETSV
Procedure, shortened: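 Whole-cell currents were recorded from hTRPV3-transfected HEK293 cells (EGFP-identified, 18 h post-transfection) at 22–24 °C. Cells were held at 0 mV and ramped from −100 to +100 mV over 500 ms every 2 s. Currents were activated by 50 μmol/L 2-APB; test compound was added at 50 μmol/L or at 0.01–100 μmol/L. Outward current at +80 mV was fitted to a Hill equation for IC50; n = 5–8.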

With O=C(/C=C/c1ccc(O)c(O)c1)O[C@@H]1[C@H](O)C[C@@](O)(C(=O)O)C[C@H]1OC(=O)/C=C/c1ccc(O)c(O)c1 [IAB, isochlorogenic acid B] the “effect of mutation on compound-induced inhibition of mTRPV3 currents” value (mTRPV3 F666A) was “markedly reduced”, the “effect of mutation on compound-induced inhibition of mTRPV3 currents” value (mTRPV3 T665A) was “no obvious effect” and the “inhibition of hTRPV3 channel current activated by 2-APB” value (hTRPV3) was ~86.4 ± 3.3%. The “better potency of IAB versus IAA” value (hTRPV3; from hTRPV3 IC50 values) was 3 fold and the Hill coefficient (hTRPV3) was 0.53.
In the case of O=C(/C=C/c1ccc(O)c(O)c1)O[C@@H]1C[C@](O)(C(=O)O)C[C@@H](OC(=O)/C=C/c2ccc(O)c(O)c2)[C@H]1O [IAA, isochlorogenic acid A], the “effect of mutation on compound-induced inhibition of mTRPV3 currents” value (mTRPV3 F666A) is reported as “markedly reduced”, the “effect of mutation on compound-induced inhibition of mTRPV3 currents” value (mTRPV3 T665A) is reported as “no obvious effect” and the “inhibition of hTRPV3 channel current activated by 2-APB” value (hTRPV3) is reported as “about 80.8 ± 2.1%”. The Hill coefficient (hTRPV3) was 0.50.

— article PMC8897028 (Acta Pharmaceutica Sinica. B, 2021)
